Measured values: ChEMBL document CHEMBL5316332 (J Med Chem, 2023)
Activity calls are given as the source filed them. The calls are words filed in the database; no cut-off is given here.

What was measured:
[1] = target: T1, Bone morphogenetic protein receptor type-2 (Homo sapiens) (UniProt Q13873); assay: Inhibition of human BMPR2 at 1 uM by DiscoveRx Kinomescan method
T1 sequence (whole entry): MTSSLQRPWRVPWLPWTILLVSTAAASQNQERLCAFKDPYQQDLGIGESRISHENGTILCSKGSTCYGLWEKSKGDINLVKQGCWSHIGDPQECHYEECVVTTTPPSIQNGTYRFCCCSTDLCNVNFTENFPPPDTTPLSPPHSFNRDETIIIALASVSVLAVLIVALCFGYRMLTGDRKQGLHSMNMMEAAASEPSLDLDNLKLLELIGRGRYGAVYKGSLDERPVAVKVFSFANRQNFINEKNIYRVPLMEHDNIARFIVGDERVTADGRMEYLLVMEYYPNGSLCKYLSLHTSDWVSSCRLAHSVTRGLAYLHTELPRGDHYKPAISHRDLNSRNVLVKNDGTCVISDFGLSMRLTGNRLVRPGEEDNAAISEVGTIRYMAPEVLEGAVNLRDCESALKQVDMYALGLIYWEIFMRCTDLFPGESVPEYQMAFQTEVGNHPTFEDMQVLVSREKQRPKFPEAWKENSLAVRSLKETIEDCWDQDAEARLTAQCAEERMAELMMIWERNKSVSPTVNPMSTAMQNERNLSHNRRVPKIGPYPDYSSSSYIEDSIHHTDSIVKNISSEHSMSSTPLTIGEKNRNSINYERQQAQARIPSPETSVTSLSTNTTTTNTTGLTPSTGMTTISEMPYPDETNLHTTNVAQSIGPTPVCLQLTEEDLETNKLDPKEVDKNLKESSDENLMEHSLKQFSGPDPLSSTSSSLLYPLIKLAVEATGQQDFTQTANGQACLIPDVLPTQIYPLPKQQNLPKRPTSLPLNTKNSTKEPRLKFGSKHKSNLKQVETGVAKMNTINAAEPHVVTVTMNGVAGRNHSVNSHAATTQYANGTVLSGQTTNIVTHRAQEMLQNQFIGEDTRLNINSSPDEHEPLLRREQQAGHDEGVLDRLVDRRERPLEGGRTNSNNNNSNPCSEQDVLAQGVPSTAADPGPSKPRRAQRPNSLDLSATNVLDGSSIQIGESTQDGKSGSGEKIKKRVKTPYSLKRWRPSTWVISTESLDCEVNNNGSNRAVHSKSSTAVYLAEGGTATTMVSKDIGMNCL
Procedure, shortened: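 Outsourced KINOMEscan panel of 403 kinases, with compound at 1 μM.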

[2] = target: T2, Activin receptor type-1 (Homo sapiens) (UniProt Q04771); assay: Inhibition of ACVR1 (unknown origin) by LanthaScreen TR-FRET assay
T2 sequence (whole entry): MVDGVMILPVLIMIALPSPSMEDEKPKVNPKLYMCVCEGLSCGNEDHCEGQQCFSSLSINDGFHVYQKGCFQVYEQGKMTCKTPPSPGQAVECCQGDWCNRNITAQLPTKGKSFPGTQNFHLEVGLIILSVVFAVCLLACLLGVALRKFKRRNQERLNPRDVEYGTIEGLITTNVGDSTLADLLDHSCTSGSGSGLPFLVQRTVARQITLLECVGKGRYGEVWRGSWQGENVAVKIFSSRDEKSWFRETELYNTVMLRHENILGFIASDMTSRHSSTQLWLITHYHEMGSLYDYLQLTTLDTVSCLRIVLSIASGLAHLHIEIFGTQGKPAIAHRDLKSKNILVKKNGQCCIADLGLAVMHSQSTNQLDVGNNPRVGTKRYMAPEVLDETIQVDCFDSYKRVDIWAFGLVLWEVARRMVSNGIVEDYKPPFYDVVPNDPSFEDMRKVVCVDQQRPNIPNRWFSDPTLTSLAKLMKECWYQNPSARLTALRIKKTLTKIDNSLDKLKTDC
Procedure, shortened: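 Outsourced SelectScreen profiling using a LanthaScreen TR-FRET binding format, in which a tight-binding tracer is displaced from the kinase.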

CNC(=O)[C@@H]1CC[C@@H](n2c(-c3ccc4cnccc4c3)nc3ccc(C(=O)NCc4cccc(C(N)=O)c4)cc32)C1
inhibition [1]: Active

COc1cnc(Nc2cccc(S(N)(=O)=O)c2)nc1N1CCN(c2ccccc2)C(=O)C1
inhibition [2]: inactive
